HNF4A DNA FP: change in binding of human HNF4 alpha to DNA; AID 1224865; actives 0.3% (n = 360,000); P41235; HNF4a-FITC DNA binding, fluorescence polarization, 1 h; activity change, % at 10 µM; in the data active means activity change above about 30%, passing the limit was not always enough
Exocytosis inh: lytic granule exocytosis inhibition. TALL-104 LAMP-1 surface exposure, flow cytometry; cells stimulated with thapsigargin and PMA. inhibition, % at 10 µM. actives 0.66% (n = 360,000). AID 651702;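 active means inhibition above about 55%, limit read from the data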
SENP1 FRET inh: blocks the human SENP1 SUMO protease catalytic domain. Q9P0U3. AID 624204. actives 0.21% (n = 360,000). inhibition, % at 10 µM. recombinant SENP1 catalytic domain, CyPet-SUMO1-YPet FRET cleavage;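 active means inhibition at least 30% at 10 µM, raw YFP signal under a set limit, fluorescence ratio 0.5 to 1.5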;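 further: 0% = enzyme with DMSO and 100% = no enzyme wells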
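Controls: no-enzyme wells low, DMSO-plus-enzyme wells high control. Test system: human recombinant His6-tagged SENP1 catalytic domain enzyme. Reagent: SFCypet-SUMO1-SFYpet FRET protein substrate, 25 nM final. Doses: one dose per compound, 10 µM, 0.5% DMSO. Detection: FRET, CFP and YFP emission. Timing: 50 min reaction at room temperature.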
Pemphigus Ab inh: blocks pemphigus antibody binding to human desmoglein-3. AID 588358. DSG3-coupled beads, scFv-anti-DSG3-GFP binding, flow cytometry; active compounds read low. P32926. binding (percent of control), % at 10 µM. actives 0.48% (n = 310,000);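 active means binding more than 3 SD below its plate's average and above zero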;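 further: hits lower antibody fragment binding to DSG3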
Target sequence (P32926 whole entry, looked up, the tested form may be a part): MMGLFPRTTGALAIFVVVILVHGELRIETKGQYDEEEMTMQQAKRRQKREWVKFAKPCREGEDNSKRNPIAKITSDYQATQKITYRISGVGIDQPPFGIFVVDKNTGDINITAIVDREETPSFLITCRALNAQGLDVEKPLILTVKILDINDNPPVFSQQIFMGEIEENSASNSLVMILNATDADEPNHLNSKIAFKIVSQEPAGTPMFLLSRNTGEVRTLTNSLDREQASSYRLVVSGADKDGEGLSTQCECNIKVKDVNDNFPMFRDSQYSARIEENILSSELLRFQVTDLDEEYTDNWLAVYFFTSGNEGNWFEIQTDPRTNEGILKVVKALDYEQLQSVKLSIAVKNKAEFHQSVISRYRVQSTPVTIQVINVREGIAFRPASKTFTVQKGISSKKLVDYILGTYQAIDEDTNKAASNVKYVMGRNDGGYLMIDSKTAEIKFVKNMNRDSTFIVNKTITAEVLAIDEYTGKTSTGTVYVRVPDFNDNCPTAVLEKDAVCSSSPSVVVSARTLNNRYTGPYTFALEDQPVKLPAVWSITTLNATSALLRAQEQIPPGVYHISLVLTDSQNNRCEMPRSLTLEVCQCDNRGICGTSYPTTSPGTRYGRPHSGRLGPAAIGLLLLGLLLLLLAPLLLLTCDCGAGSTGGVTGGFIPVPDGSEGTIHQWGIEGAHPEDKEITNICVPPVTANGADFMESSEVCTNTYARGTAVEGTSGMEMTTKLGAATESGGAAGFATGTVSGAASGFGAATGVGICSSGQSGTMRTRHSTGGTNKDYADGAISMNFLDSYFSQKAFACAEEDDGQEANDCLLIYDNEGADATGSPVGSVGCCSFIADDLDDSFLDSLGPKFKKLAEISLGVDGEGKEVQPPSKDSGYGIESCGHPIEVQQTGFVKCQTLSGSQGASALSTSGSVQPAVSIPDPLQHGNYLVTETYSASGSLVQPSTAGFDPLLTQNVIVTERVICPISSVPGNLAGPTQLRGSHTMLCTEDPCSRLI
Cardio protect: protects H9c2 cardiomyocytes from peroxide injury | H2O2 injury protection, ATPLite, 2 h | protection from H2O2 cell death, % at 20 µM | actives 0.63% (n = 360,000) | AID 588492;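 active means compounds giving at least 50% protection of heart cells from peroxide-induced death in the single-dose screen, raw or plate-pattern-corrected value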;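 further: 0% = DMSO wells with peroxide and 100% = DMSO wells without peroxide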
Myeloid diff 2: promotes myeloid progenitor differentiation. ER-HoxA9 myeloid progenitors, lysozyme-GFP differentiation, flow cytometry. calls only at 10 µM. actives 1% (n = 360,000);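 active means normalized GFP-positive differentiation at or above the plate's own cutoff, the solvent-only control mean plus 3 SD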;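 further: cells exposed to compound for four days before flow analysis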
Numbers without * were called inactive; i = inactive; nt = not tested or not shown; + = active, no number. Compounds with a hit are over-represented: about 3% of the library has one in this group of screens.

SMILES | HNF4A DNA FP | Exocytosis inh | SENP1 FRET inh | Pemphigus Ab inh | Cardio protect | Myeloid diff 2
O=C(CCNc1ccc(Br)cc1)c1cccc([N+](=O)[O-])c1 | 0 | 86* | 0 | nt | -23 | i
CC(C)(C)NC(=S)N/N=C\c1ccc(-c2ccc([N+](=O)[O-])cc2)o1 | 64* | -13 | -35 | 101 | 9 | +
Cc1cc(Nc2cccc(Cl)c2)nc(N2CCOCC2)n1 | -5 | -7 | 3 | nt | -2 | i
Cc1ccc(OCC(=O)N/N=C/c2ccccc2)c([N+](=O)[O-])c1 | 2 | -2 | 4 | 100 | -12 | i
COc1ccc2[nH]c(C)c(CCN(Cc3cccs3)C(=S)Nc3ccc(F)cc3)c2c1 | -4 | -3 | 49 | 106 | -2 | +
O=C(NCc1cccc(Cl)c1)c1ccc2c(c1)OCCO2 | 0 | -4 | 0 | 110 | -4 | i
COc1ccccc1NC(=O)CSc1nnnn1Cc1ccccc1 | 1 | -2 | 2 | 116 | 0 | i
CC(C)=CCC/C(C)=C/CNC(=O)C[C@H]1C[C@H](C(=O)N2CCCCC2)[C@@]2(CCc3ccccc3)c3[nH]c4cc(CCC(=O)N(C)C)ccc4c3CCN2C1=O | -5 | 5 | -1 | 90 | -6 | +
Cc1ccc(OCCNC(=O)c2ccccc2N)cc1 | 2 | -3 | 3 | 46* | -24 | i
NS(=O)(=O)c1cnccc1Nc1cccc(F)c1 | 4 | -2 | -7 | nt | 0 | i
CCn1c2ccccc2c2cc(NC(=O)N3CCOCC3)ccc21 | 6 | 0 | 32* | nt | -4 | i
COc1ccc(C(=O)NC(=S)Nc2cccnc2)cc1Cl | -3 | -7 | 5 | 102 | 1 | i
COc1ccc(C(=O)NC2CCCCCC2)cc1S(=O)(=O)N1CCCC1 | 2 | -1 | 1 | 117 | -2 | i
O=[N+]([O-])c1ccc(/C=C/C2=NN(c3ccccc3)C(c3ccco3)C2)o1 (centres undefined) | 26 | 4 | -33 | 180 | -15 | +
COc1cccc(CNC(=O)C2CCCN(S(=O)(=O)c3c(C)n[nH]c3C)C2)c1 (centres undefined) | 0 | -3 | -1 | 105 | -4 | i
Cc1ccc2c(c1)NC(=O)C(CC(=O)NCCCN1CCN(c3cc(Cl)ccc3C)CC1)O2 (centres undefined) | 3 | 15 | -1 | 99 | 5 | +
CCCCCc1nc2c(C#N)c(-c3ccc(Cl)cc3)ccn2n1 | 1 | 0 | 3 | 101 | -9 | +
COc1cc(OC)cc(-c2oc(=O)c3cc(OC)c(OC)cc3c2C#CCCO)c1 | 0 | -2 | -2 | 102 | 24 | i
CC[C@H]1c2[nH]c3ccccc3c2C[C@@H]2C(=O)N(c3ccc(F)cc3)C(=O)N21 | 1 | -1 | -41 | 98 | -8 | +
Clc1ccccc1-c1nnc(-c2ccc3c(c2)OCO3)o1 | -2 | -3 | 4 | 79* | -25 | i
C[N+]1=C(/C=C/Nc2ccccc2Cl)C(C)(C)c2ccccc21 | 6 | -10 | -28 | 109 | -22 | i
CC1(C)CCN2CCC(C)(C)c3c(O)ccc1c32 | -19 | 17 | -26 | 175 | -12 | +
CN(CC(O)COc1ccccc1F)C1CCCCC1 (centres undefined) | -2 | -2 | 0 | 105 | 2 | i
COc1cccc(C(=O)/C=C/Nc2ccc(S(=O)(=O)Nc3onc(C)c3C)cc2)c1 | 85* | -7 | -5 | 102 | 3 | i
Cc1ccc(-c2nn3c(C)nnc3s2)cc1NC(=O)c1ccc(-c2cccc(Cl)c2)o1 | -3 | 1 | -5 | 100 | 65* | i
O=CN1CCN(C=O)C(O)C1O (centres undefined) | 2 | -7 | -2 | 95 | -4 | i
Cc1ccc(CCNC(=O)CCNS(=O)(=O)c2ccc3c(c2)c(=O)n(C)c(=O)n3C)cc1 | 0 | -7 | 1 | 104 | -2 | i
CSc1ccccc1NC(=O)CN(C)C(=O)C(C)SCc1nc2sc(C)c(C)c2c(=O)[nH]1 (centres undefined) | -3 | -3 | -1 | 105 | 33 | i

Screening data deposited in PubChem by several laboratories.
